Source: article PMC5498144 (BMB Reports, 2017)

Experiments:
PTPN2 [1] = target: T1, PTPN2 (Homo sapiens, UniProt P17706); experiment: DARTS assay; format: binding; conditions: 1 μM pretreatment 20 min, then trypsin on ice; PTPN2/trypsin 100:1
T1 sequence (P17706 1-415): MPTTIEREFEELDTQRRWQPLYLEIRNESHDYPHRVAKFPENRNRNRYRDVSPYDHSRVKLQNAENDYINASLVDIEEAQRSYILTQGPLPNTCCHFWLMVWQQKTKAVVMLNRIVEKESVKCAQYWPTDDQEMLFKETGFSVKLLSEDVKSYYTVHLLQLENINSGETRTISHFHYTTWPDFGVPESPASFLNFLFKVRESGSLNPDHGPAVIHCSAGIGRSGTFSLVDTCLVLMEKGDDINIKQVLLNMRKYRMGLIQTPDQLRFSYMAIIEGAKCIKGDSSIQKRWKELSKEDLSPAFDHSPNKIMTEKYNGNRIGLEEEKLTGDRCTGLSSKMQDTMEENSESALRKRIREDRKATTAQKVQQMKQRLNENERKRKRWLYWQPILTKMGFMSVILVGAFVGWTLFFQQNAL

DUSP18 = target: T2, DUSP18 (Homo sapiens, UniProt Q8NEJ0); experiment: In vitro phosphatase assay with OMFP as substrate; format: biochemical
T2 sequence (Q8NEJ0 1-188): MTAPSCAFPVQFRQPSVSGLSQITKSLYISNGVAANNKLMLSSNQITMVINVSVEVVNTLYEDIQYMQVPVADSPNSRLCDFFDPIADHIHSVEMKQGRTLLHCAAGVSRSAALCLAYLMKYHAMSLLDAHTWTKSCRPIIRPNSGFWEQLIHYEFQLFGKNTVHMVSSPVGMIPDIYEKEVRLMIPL
Procedure, shortened: (§1)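 His-tagged human PTPs expressed in E. coli BL21(DE3)-RIL (1 mM IPTG, 37°C, 3 h) and Ni-NTA purified. 100 nM enzyme in 30 mM Tris-HCl pH 7.0, 75 mM NaCl, 1 mM EDTA, 0.4 mM DTT, 0.132% BSA, 1% DMSO final. Test compound (water-dissolved; 0, 5, 10 μM) present; started with 100 μM OMFP; 30 min at 37°C. Fluorescence ex 495/em 535 nm; triplicates; IC50 by curve fitting.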

DUSP23 = target: T3, DUSP23 (Homo sapiens, UniProt Q9BVJ7); experiment: In vitro phosphatase assay with OMFP as substrate; format: biochemical
T3 sequence (Q9BVJ7 1-150): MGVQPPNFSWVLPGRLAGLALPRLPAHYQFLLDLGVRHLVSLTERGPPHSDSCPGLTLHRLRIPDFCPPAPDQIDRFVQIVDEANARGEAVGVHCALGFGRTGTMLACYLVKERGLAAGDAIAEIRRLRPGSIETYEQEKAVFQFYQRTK
Procedure, shortened: as §1

[2] = tested on: PTPN2-mediated dephosphorylation of STAT3 at Tyr-705; format: cell-based, human; conditions: HEK 293 cells with FLAG-PTPN2, 1.5 μM 6 h, then IL-6 10 ng/ml 30 min
Procedure, shortened: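 HEK 293 cells transfected with FLAG-PTPN2 wild type or catalytically dead C216S plasmid using polyethylenimine. After 42 h, treated with test compound (1.5 μM) for 6 h, then IL-6 (10 ng/ml) for 30 min. Cells lysed in PTP lysis buffer. Immunoblots probed for phospho-STAT3 Tyr-705 and total STAT3, detected by ECL and quantified by densitometry relative to the IL-6-stimulated group.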

PTEN = PTEN (Homo sapiens, UniProt P60484); experiment: In vitro phosphatase assay with OMFP as substrate; format: biochemical
Procedure, shortened: as §1

Cdc25B = target: T4, Cdc25B (Homo sapiens, UniProt P30305); experiment: In vitro phosphatase assay with OMFP as substrate; format: biochemical
T4 sequence (P30305 1-580): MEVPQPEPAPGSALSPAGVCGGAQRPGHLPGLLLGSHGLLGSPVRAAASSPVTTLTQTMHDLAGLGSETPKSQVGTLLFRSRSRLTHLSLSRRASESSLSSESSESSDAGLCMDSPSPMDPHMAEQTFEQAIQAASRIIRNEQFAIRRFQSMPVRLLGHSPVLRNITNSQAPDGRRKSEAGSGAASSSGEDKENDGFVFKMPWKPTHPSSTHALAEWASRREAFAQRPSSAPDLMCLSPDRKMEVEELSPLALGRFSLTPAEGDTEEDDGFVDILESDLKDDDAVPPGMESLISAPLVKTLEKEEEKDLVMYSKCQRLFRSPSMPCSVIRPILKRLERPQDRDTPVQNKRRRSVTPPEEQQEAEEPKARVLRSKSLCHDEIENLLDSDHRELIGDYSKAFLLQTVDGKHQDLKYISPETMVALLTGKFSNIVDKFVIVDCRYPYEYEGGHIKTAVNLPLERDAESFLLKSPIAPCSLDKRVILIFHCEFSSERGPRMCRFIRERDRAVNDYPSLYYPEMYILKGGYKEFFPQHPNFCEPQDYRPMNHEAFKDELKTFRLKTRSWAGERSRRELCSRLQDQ
Procedure, shortened: as §1

HEK 293 cells = experiment: Cell viability assay; format: cell-based, human; conditions: 6 h, up to 1.5 μM (tested 1, 1.5, 2, 3 μM)
Procedure, shortened: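 HEK 293 cells grown in DMEM with 10% FBS and 1% penicillin/streptomycin under 5% CO2. Seeded at 1.5 × 10^6 cells/well and left overnight, then exposed to test compound (1, 1.5, 2, 3 μM) for 6 h. Water-soluble tetrazolium reagent added for 1 h at 37°C; absorbance read at 450 nm against a 650 nm reference. Mean ± SEM of three independent experiments; Student's t-test versus untreated.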

Laforin = target: T5, Laforin (Homo sapiens, UniProt O95278); experiment: In vitro phosphatase assay with OMFP as substrate; format: biochemical
T5 sequence (O95278 1-331): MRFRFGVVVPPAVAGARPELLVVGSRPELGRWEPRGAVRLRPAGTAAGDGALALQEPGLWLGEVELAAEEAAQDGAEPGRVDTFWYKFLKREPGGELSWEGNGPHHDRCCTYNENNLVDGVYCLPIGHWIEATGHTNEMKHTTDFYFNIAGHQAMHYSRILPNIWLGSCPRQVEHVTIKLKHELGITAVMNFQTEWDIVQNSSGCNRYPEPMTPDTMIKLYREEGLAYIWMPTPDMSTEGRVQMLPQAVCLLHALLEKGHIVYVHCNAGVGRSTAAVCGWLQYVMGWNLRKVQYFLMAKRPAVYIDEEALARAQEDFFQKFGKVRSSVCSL
Procedure, shortened: as §1

CD45 = target: T6, CD45 (Homo sapiens, UniProt P08575); experiment: In vitro phosphatase assay with OMFP as substrate; format: biochemical
T6 sequence (P08575 653-912 limits assumed): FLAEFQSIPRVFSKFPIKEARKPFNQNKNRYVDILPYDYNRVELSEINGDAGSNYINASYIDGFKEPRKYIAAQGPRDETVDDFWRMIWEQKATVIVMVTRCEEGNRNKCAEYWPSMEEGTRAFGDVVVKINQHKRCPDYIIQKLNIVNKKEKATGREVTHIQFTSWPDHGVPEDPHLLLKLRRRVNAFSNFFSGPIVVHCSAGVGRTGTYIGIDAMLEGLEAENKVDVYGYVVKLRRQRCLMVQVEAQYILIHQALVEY
Procedure, shortened: as §1

PTPN2 [3] = target: T1, PTPN2; experiment: Kinetic analysis; format: biochemical
DUSP3 = DUSP3 (Homo sapiens, UniProt P51452); experiment: In vitro phosphatase assay with OMFP as substrate; format: biochemical
Procedure, shortened: as §1

SSH3 = target: T7, SSH3 (Homo sapiens, UniProt Q8TE77); experiment: In vitro phosphatase assay with OMFP as substrate; format: biochemical
T7 sequence (Q8TE77 1-659): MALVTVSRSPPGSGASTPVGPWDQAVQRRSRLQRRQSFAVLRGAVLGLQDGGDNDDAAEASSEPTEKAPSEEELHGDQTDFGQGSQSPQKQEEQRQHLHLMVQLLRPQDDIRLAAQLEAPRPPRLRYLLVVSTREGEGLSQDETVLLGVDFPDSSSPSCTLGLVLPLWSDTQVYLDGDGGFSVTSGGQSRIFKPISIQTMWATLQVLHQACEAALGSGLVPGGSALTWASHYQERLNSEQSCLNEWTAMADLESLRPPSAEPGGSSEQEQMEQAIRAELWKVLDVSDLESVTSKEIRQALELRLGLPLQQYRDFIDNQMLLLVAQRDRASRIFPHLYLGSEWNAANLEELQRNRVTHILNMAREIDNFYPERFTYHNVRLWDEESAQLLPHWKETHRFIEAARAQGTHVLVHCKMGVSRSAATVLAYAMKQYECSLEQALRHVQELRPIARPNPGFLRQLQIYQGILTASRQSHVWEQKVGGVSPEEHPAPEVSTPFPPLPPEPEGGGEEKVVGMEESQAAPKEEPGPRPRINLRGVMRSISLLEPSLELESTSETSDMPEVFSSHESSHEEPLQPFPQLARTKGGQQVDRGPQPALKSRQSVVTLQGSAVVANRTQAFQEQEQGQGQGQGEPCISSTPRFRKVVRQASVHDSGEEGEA
Procedure, shortened: as §1

DUSP8 = target: T8, DUSP8 (Homo sapiens, UniProt Q13202); experiment: In vitro phosphatase assay with OMFP as substrate; format: biochemical
T8 sequence (Q13202 1-625): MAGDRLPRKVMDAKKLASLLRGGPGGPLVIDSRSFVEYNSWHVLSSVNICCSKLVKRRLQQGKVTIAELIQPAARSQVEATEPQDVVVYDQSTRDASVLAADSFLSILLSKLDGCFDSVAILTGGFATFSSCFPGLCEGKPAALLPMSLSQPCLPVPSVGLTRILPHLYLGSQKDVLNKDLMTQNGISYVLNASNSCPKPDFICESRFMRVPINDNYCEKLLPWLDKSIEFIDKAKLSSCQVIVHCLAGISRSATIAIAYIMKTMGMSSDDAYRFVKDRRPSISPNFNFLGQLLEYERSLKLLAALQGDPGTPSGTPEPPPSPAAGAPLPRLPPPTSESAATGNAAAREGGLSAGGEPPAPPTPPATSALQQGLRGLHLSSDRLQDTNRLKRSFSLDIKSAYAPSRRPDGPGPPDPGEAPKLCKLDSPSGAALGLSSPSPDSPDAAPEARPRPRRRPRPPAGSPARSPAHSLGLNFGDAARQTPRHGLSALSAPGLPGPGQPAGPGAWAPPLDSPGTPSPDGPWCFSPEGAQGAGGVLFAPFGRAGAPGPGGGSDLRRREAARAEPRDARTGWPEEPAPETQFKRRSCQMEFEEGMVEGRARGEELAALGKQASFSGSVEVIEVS
Procedure, shortened: as §1

Chain of DUSP3 (P51452 whole entry, species assumed): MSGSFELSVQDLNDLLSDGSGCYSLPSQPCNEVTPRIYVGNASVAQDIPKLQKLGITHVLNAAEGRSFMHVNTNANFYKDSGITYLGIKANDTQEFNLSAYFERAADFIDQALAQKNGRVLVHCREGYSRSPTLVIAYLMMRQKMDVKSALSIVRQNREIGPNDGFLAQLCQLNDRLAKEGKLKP
Chain of PTEN (P60484 whole entry, species assumed): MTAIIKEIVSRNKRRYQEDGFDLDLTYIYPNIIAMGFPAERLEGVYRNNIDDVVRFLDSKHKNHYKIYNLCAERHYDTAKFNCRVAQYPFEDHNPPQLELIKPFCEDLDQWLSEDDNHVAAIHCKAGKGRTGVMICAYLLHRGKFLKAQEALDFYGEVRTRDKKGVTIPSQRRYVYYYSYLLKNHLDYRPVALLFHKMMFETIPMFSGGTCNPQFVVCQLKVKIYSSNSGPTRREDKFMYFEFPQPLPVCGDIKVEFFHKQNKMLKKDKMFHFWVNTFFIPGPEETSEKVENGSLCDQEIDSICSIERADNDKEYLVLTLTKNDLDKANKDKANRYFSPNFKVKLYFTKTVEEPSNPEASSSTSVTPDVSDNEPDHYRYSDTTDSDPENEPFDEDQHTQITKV

SMILES | Proteolysis of PTPN2 by trypsin (DARTS) (PTPN2 [1]) | IC50 (DUSP18) | IC50 (DUSP23) | PTPN2-mediated dephosphorylation of STAT3 at Tyr-705 [2] | IC50 (PTEN) | IC50 (Cdc25B) | Cytotoxic effects (cell viability) (HEK 293 cells) | IC50 (Laforin) | IC50 (CD45) | Ki (PTPN2 [3]) | IC50 (DUSP3) | IC50 (SSH3) | IC50 (DUSP8)
O=S(=O)(F)Cc1ccccc1 [PMSF, phenylmethylsulfonyl fluoride] | decreased |  |  |  |  |  |  |  |  |  |  |  | 
CC(C)(C)C(=O)Nc1ccc2c(c1)C(=O)C(=O)c1ccccc1-2 [PTP inhibitor XIX, N-[9, 10-dioxo-9, 10-dihydro-phenanthren-2-yl]-2,2-dimethyl-propionamide] |  | > 50 µM | > 50 µM | inhibited | 1.78 ± 0.34 µM | > 50 µM | no apparent cytotoxic effects | > 100 µM | 0.86 ± 0.03 µM | 0.76 ± 0.08 µM | > 50 µM | > 50 µM | > 50 µM
